Experimental data as given in ChEMBL document CHEMBL1132961 (J Med Chem, 2000).
pEC50, pIC50, pKi: −log10 of the molar value.

Experiments:
[1] = target: T1, Human immunodeficiency virus type 1 protease (Human immunodeficiency virus 1, UniProt Q72874); experiment: Activity of potent nonpeptidic inhibitor against protease
In short: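 Incubated with 40 µM His-Lys-Ala-Arg-Val-Leu-(p-NO₂-Phe)-Glu-Ala-Nle-Ser-NH₂ in 1.0% DMSO, pH 6.2 MES buffer (DTT, NaCl, EDTA, PEG 8000) for 60 min at 37 °C, then TFA quench. Substrate and product separated by reverse-phase HPLC, read at 220 nm. % control = conversion with inhibitor / conversion without × 100; IC50 derived.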

[2] = Concentration which elicits cytotoxicity in 50% of uninfected human lymphocyte derived CEM cells; format: cell-based, CCRF-CEM; details: uninfected CCRF-CEM cells, read-out: TC50 (the source's name)
In short: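 Cytotoxicity measured in uninfected human lymphocyte-derived CEM cells by XTT protocol.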

[3] = tested on: Human immunodeficiency virus 1; experiment: Effective concentration at which 50% of the HIV-IIIB-infected human lymphocyte-derived CEM cells protected from HIV-1 infection; details: Human immunodeficiency virus 1, CCRF-CEM
[4] = target: T1, Human immunodeficiency virus type 1 protease; experiment: Tested for binding affinity against HIV protease

pIC50 [1]	pEC50 [3]	pKi [4]	SMILES	CC50 [2]
8.39	5.66		Cc1cc(SC2=C(O)OC(CCc3ccc(N)cc3)(C(C)C)CC2=O)c(C(C)(C)C)cc1OS(=O)(=O)c1cccnc1 (centres undefined)	66000 nM
8.44	5.62		Cc1cc(SC2=C(O)OC(CCc3ccc(O)cc3)(C3CC3)CC2=O)c(C(C)(C)C)cc1NS(=O)(=O)c1ccccc1 (centres undefined)	76000 nM
8.82	5.28		Cc1cc(SC2=C(O)OC(C)(CCc3ccc(O)cc3)CC2=O)c(C(C)(C)C)cc1NS(=O)(=O)c1ccccc1 (centres undefined)	> 100000 nM
8.68	5.30		Cc1cc(SC2=C(O)OC(C)(CCc3ccc(O)cc3)CC2=O)c(C(C)(C)C)cc1NS(=O)(=O)c1ccc(C#N)cc1 (centres undefined)	> 100000 nM
7.77	5.20		Cc1cc(SC2=C(O)OC(C)(CCc3ccc(O)cc3)CC2=O)c(C(C)(C)C)cc1OS(=O)(=O)c1ccc(F)cc1 (centres undefined)	100000 nM
8.89	6.40		Cc1cc(SC2=C(O)OC(CCc3ccc(N)cc3)(C(C)C)CC2=O)c(C(C)(C)C)cc1OS(=O)(=O)c1ccc(C#N)cc1 (centres undefined)	53000 nM
8.48	5.92		CCNS(=O)(=O)Nc1cc(C(C)(C)C)c(SC2=C(O)OC(CCc3ccccc3)(C(C)C)CC2=O)cc1C (centres undefined)	77000 nM
7.73	5.22		Cc1cc(SC2=C(O)OC(CCc3ccc(N)cc3)(C(C)C)CC2=O)c(C(C)(C)C)cc1OS(=O)(=O)c1cccs1 (centres undefined)	66000 nM
8.07	5.60		Cc1cc(SC2=C(O)OC(CCc3ccc(O)cc3)(C3CCCC3)CC2=O)c(C(C)(C)C)cc1NS(=O)(=O)c1ccccc1 (centres undefined)	67000 nM
8.30	6.15		Cc1cc(SC2=C(O)OC(CCc3ccc(O)cc3)(C(C)C)CC2=O)c(C(C)(C)C)cc1OS(=O)(=O)c1ccccn1 (centres undefined)	84000 nM
8.28	5.80		Cc1cc(SC2=C(O)OC(CCc3ccc(O)cc3)(C(C)C)CC2=O)c(C(C)(C)C)cc1NS(=O)(=O)c1ccc(Cl)cc1 (centres undefined)	66000 nM
8.59	5.39		Cc1cc(SC2=C(O)OC(CCc3ccc(O)cc3)(C(C)C)CC2=O)c(C(C)(C)C)cc1NS(=O)(=O)c1ccccn1 (centres undefined)	> 100000 nM
8.20	5.25		Cc1cc(SC2=C(O)OC(C)(CCc3ccc(O)cc3)CC2=O)c(C(C)(C)C)cc1NS(=O)(=O)c1ccc(-c2cccs2)cc1 (centres undefined)	> 100000 nM
8.72	5.38		Cc1cc(SC2=C(O)OC(CCc3ccccc3)(C(C)C)CC2=O)c(C(C)(C)C)cc1NS(=O)(=O)Cn1ccnc1 (centres undefined)	> 100000 nM
8.43	5.25		Cc1cc(SC2=C(O)OC(C)(CCc3ccc(O)cc3)CC2=O)c(C(C)(C)C)cc1NS(=O)(=O)c1ccc(F)cc1 (centres undefined)	93000 nM
7.68	5.59		Cc1cc(SC2=C(O)OC(CCc3ccc(O)cc3)(C3CCCCC3)CC2=O)c(C(C)(C)C)cc1OS(=O)(=O)c1ccc(C#N)cc1 (centres undefined)	29000 nM
8.72	4.24		Cc1cc(SC2=C(O)OC(C)(CCc3ccc(O)cc3)CC2=O)c(C(C)(C)C)cc1NS(=O)(=O)Cn1ccnc1 (centres undefined)	> 100000 nM
8.39	5.74		Cc1cc(SC2=C(O)OC(CCc3ccc(O)cc3)(C(C)C)CC2=O)c(C(C)(C)C)cc1NS(=O)(=O)c1ccc(F)cc1 (centres undefined)	66000 nM
	5.74	8.96	Cc1cc(SC2=C(O)OC(CCc3ccccc3)(C(C)C)CC2=O)c(C(C)(C)C)cc1O (centres undefined)	66000 nM
7.74	5.96		Cc1cc(SC2=C(O)OC(CCc3ccc(O)cc3)(C(C)C)CC2=O)c(C(C)(C)C)cc1NS(=O)(=O)c1ccc(C(F)(F)F)cc1 (centres undefined)	66000 nM
8.77	5.48		CCNS(=O)(=O)Nc1cc(C(C)(C)C)c(SC2=C(O)OC(CCc3ccc(O)cc3)(C(C)C)CC2=O)cc1C (centres undefined)	> 100000 nM
8.01	4.92		Cc1cc(SC2=C(O)OC(C)(CCc3ccc(O)cc3)CC2=O)c(C(C)(C)C)cc1OS(=O)(=O)c1ccccc1 (centres undefined)	82000 nM
	5.74	9.41	Cc1cc(SC2=C(O)O[C@](CCc3ccc(O)cc3)(C(C)C)CC2=O)c(C(C)(C)C)cc1NS(=O)(=O)c1ccc(C(F)(F)F)cn1	66000 nM
	5.82	8.85	Cc1cc(SC2=C(O)OC(CCc3ccccc3)(C(C)C)CC2=O)c(C(C)(C)C)cc1NS(=O)(=O)c1cccc(C#N)c1 (centres undefined)	66000 nM
7.91	5.46		Cc1cc(SC2=C(O)OC(C)(CCc3ccc(O)cc3)CC2=O)c(C(C)(C)C)cc1NS(=O)(=O)c1ccc(C(F)(F)F)cc1 (centres undefined)	79000 nM

pIC50 [1]	pEC50 [3]	pKi [4]	SMILES	CC50 [2]
	6.15		CCNS(=O)(=O)Oc1cc(C(C)(C)C)c(SC2=C(O)OC(CCc3ccc(N)cc3)(C(C)C)CC2=O)cc1C (centres undefined)	83000 nM
	6.10		Cc1cc(SC2=C(O)OC(CCc3ccc(N)cc3)(C(C)C)CC2=O)c(C(C)(C)C)cc1OS(=O)(=O)N(C)C (centres undefined)	64000 nM
			Cc1cc(SC2=C(O)OC(CCc3ccc(O)cc3)(C(C)C)CC2=O)c(C(C)(C)C)cc1OS(=O)(=O)N(C)C (centres undefined)	70000 nM
	4.74	8.02	Cc1cc(SC2=C(O)O[C@@](CCc3ccc(O)cc3)(C(C)C)CC2=O)c(C(C)(C)C)cc1NS(=O)(=O)c1ccc(C(F)(F)F)cn1	66000 nM
	5.23	8.19	Cc1cc(SC2=C(O)O[C@@](CCc3ccccc3)(C(C)C)CC2=O)c(C(C)(C)C)cc1NS(=O)(=O)c1ccc(C(F)(F)F)cn1	66000 nM
8.44	5.68		Cc1cc(SC2=C(O)OC(CCc3ccccc3)(C(C)C)CC2=O)c(C(C)(C)C)cc1NS(=O)(=O)c1cccs1 (centres undefined)	61000 nM
8.40	5.28		Cc1cc(SC2=C(O)OC(CCc3ccc(O)cc3)(C(C)C)CC2=O)c(C(C)(C)C)cc1NS(C)(=O)=O (centres undefined)	> 100000 nM
8.46	5.80		Cc1cc(SC2=C(O)OC(CCc3ccccc3)(C(C)C)CC2=O)c(C(C)(C)C)cc1NS(=O)(=O)c1cccnc1 (centres undefined)	76000 nM
7.98	5.80		Cc1cc(SC2=C(O)OC(CCc3ccc(O)cc3)(C(C)C)CC2=O)c(C(C)(C)C)cc1OS(=O)(=O)c1ccccc1 (centres undefined)	66000 nM
	5.28	9.68	Cc1cc(SC2=C(O)OC(CCc3ccc(O)cc3)(C(C)C)CC2=O)c(C(C)(C)C)cc1NS(=O)(=O)c1cccc(C#N)c1 (centres undefined)	> 100000 nM
8.01	4.72		Cc1cc(SC2=C(O)OC(C)(CCc3ccc(O)cc3)CC2=O)c(C(C)(C)C)cc1NS(C)(=O)=O (centres undefined)	> 100000 nM
8.02	6.10		Cc1cc(SC2=C(O)OC(CCc3ccc(O)cc3)(C(C)C)CC2=O)c(C(C)(C)C)cc1OS(=O)(=O)c1ccc(F)cc1 (centres undefined)	66000 nM
7.85	5.34		Cc1cc(SC2=C(O)OC(CCc3ccccc3)(C(C)C)CC2=O)c(C(C)(C)C)cc1OS(=O)(=O)c1cccnc1 (centres undefined)	65000 nM
	5.96	9.15	Cc1cc(SC2=C(O)OC(CCc3ccccc3)(C(C)C)CC2=O)c(C(C)(C)C)cc1OS(=O)(=O)c1ccc(C#N)cc1 (centres undefined)	25000 nM
8.17	5.85		Cc1cc(SC2=C(O)OC(CCc3ccccc3)(C(C)C)CC2=O)c(C(C)(C)C)cc1OS(=O)(=O)c1ccccn1 (centres undefined)	65000 nM
8.46	5.41		Cc1cc(SC2=C(O)OC(C)(CCc3ccc(O)cc3)CC2=O)c(C(C)(C)C)cc1NS(=O)(=O)c1ccc(Cl)cc1 (centres undefined)	71000 nM
8.44	5.77		Cc1cc(SC2=C(O)OC(CCc3ccc(O)cc3)(C(C)C)CC2=O)c(C(C)(C)C)cc1NS(=O)(=O)N(C)C (centres undefined)	> 100000 nM
8.06	5.74		Cc1cc(SC2=C(O)OC(CCc3ccc(O)cc3)(C(C)C)CC2=O)c(C(C)(C)C)cc1NS(=O)(=O)c1cccs1 (centres undefined)	> 100000 nM
8.52	5.96		Cc1cc(SC2=C(O)OC(CCc3ccccc3)(C(C)C)CC2=O)c(C(C)(C)C)cc1OS(=O)(=O)Cn1ccnc1 (centres undefined)	66000 nM
8.59	5.24		Cc1cc(SC2=C(O)OC(CCc3ccc(O)cc3)(C(C)C)CC2=O)c(C(C)(C)C)cc1NS(=O)(=O)c1cccnc1 (centres undefined)	> 100000 nM
6.88	< 4.23		Cc1cc(SC2=C(O)OC(CCc3ccc(O)cc3)(C3CCCCC3)CC2=O)c(C(C)(C)C)cc1OS(=O)(=O)c1ccccc1 (centres undefined)	59000 nM
7.54	5.02		Cc1cc(SC2=C(O)OC(CCc3ccc(O)cc3)(C3CCCCC3)CC2=O)c(C(C)(C)C)cc1OS(=O)(=O)c1ccc(F)cc1 (centres undefined)	66000 nM
7.89	5.43		Cc1cc(SC2=C(O)OC(C)(CCc3ccc(O)cc3)CC2=O)c(C(C)(C)C)cc1N (centres undefined)	> 100000 nM
	6.00		CCNS(=O)(=O)Oc1cc(C(C)(C)C)c(SC2=C(O)OC(CCc3ccc(O)cc3)(C(C)C)CC2=O)cc1C (centres undefined)	> 100000 nM
	4.26		CC(=O)Nc1ccc(S(=O)(=O)Nc2cc(C(C)(C)C)c(SC3=C(O)OC(C)(CCc4ccc(O)cc4)CC3=O)cc2C)cc1 (centres undefined)	> 100000 nM

SMILES	pIC50 [1]	pEC50 [3]	pKi [4]	CC50 [2]
Cc1cc(SC2=C(O)OC(CCc3ccccc3)(C(C)C)CC2=O)c(C(C)(C)C)cc1N (centres undefined)	8.44	5.72		69000 nM
Cc1cc(SC2=C(O)OC(CCc3ccc(O)cc3)(C(C)C)CC2=O)c(C(C)(C)C)cc1N (centres undefined)		6.00		92000 nM
